# Screens (PubChem BioAssay)
# A selection: hits, their analogues and other compounds. The true share with any hit is near 3.1%.
# KCNQ1 pot – human KCNQ1 channel potentiation or activation | actives 0.35% (n = 310,000) | B-score at 10 µM | AID 2648 | CHO-K1 KCNQ1, thallium flux FluxOR fluorescence; active compounds read high | P51787;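 active = fluorescence ratio B-score, a plate-corrected score, at least three library SD, with initial intensity B-score within 5 SD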
#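 assay system = CHO-K1 cells stably expressing KCNQ1 | medium = assay buffer, equal DMSO in all wells | timing = 37 °C overnight plating, 90-min dark dye load, 20-min compound pretreatment | measured by = kinetic FluxOR thallium fluorescence, 10-s 1-Hz baseline, 110-s post-stimulus read | measure = fluorescence change relative to baseline, converted to B score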
# KCNQ1 block – inhibitors of human KCNQ1 potassium channel; P51787; CHO-K1 KCNQ1, FluxOR thallium flux fluorescence; active compounds read high; B-score at 10 µM; actives 1.3% (n = 310,000);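 active = compounds whose thallium flux B-score, printed positive for inhibition, exceeds three library SD while starting fluorescence stays within three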;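 note: channel opened by potassium depolarization with thallium stimulus after 20 min compound exposure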
# KCNK3 block – human KCNK3 channel inhibition, primary screen; B-score at 10 µM; CHO-KCNK3 thallium flux, FluxOR fluorescence; active compounds read low; AID 602410; actives 0.84% (n = 340,000);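 active = B-score under library mean minus 4 SD, starting fluorescence ratio at most library mean plus 5 SD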;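 note: more negative B-score means stronger inhibition of thallium flux through KCNK3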
# hERG rescue – shields human hERG channel from block by proarrhythmic agents | CHO-hERG, FluxOR thallium flux, dofetilide IC70 present | activation (rescue from dofetilide block), less the hit threshold, % at 10 µM | actives 0.51% (n = 310,000) | AID 1511;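 active = activation above the mean of controls blocked by dofetilide plus 5 SD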;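 note: thallium influx through hERG after potassium depolarization seen as dye fluorescence rise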
# KCNK9 inh – human KCNK9 channel inhibition; Q9NPC2; HEK293 KCNK9, FluxOR thallium flux fluorescence; active compounds read low; B-score at 10 µM; actives 1.2% (n = 310,000); AID 488922;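 active = ratio B-score over 3 SD below the library mean, with starting fluorescence within 5 SD of its mean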;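 note: negative B-score means less thallium flux so channel inhibition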
# KCNK9 block conf – human KCNK9 inhibitor confirmation. inhibition, % at 10 µM. HEK293 KCNK9 cells, FluxOR thallium flux fluorescence. shares compounds with KCNK9 inh. AID 492992. actives 43% (n = 4,900);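 active = thallium signal inhibited by more than 5 SD of the compound-free buffer control wells, on both duplicate plates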;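 note: 0% = assay buffer control wells without compound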
# Kir2-1 spec – tests whether KCNK9 modulators also affect mouse Kir2.1; shares compounds with KCNK9 inh; Kir2.1 cells, FluxOR thallium flux fluorescence; inhibition, % at 10 µM; actives 4% (n = 4,900);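 active = thallium signal drop more than 5 SD beyond the mean of the no-compound control wells, seen in both duplicate plates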;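 note: signal is fluorescence rise after thallium addition divided by baseline fluorescence; plate controls were assay buffer only for no effect and full block by chlorpromazine control for full effect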
# HEK293 Tl ctr – second check of KCNK9 modulator effects in non-induced HEK293 cells. FluxOR thallium flux. actives 40% (n = 4,900). inhibition, % at 10 µM. shares compounds with KCNK9 inh;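 active = thallium signal drop beyond 5 SD of the untreated control mean, on both duplicate plates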;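 note: plate controls were buffer only IC0 wells for no effect and SID17386958 at its maximal inhibitory level for full effect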
# KCNK3 inh conf – confirmation of human KCNK3 two-pore domain potassium channel inhibitors; shares compounds with KCNK3 block; CHO-KCNK3 thallium flux, FluxOR fluorescence; 0% buffer, 100% carvedilol maximal block; ratio percent of control, % at 10 µM; actives 99% (n = 2,400);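 active = ratio percent of control, averaged over triplicates, above buffer control mean plus 5 SD, cut at about 64% in these data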;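 note: ratio is the fluorescence rise from min to max over baseline after thallium stimulus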
# KCNK3 noninduced – activity in cells without induced KCNK3 expression; shares compounds with KCNK3 block; non-induced KCNK3 parental cells, FluxOR thallium flux; active compounds read low; thallium flux ratio (lower = more inhibition) at 10 µM; actives 40% (n = 2,400);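 active = thallium flux ratio, averaged over three wells, more than 5 SD below the buffer control mean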;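 note: host cells are CHO cells without KCNK3 induction; ratio is peak minus trough fluorescence over baseline then normalized to buffer controls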
# Starred values were filed as active, the others as inactive; i = inactive; · = no result shown.
SMILES,KCNQ1 pot,KCNQ1 block,KCNK3 block,hERG rescue,KCNK9 inh,KCNK9 block conf,Kir2-1 spec,HEK293 Tl ctr,KCNK3 inh conf,KCNK3 noninduced
Cc1ccccc1-n1c(C)cc(/C=C2/C(=O)NC(=O)N(Cc3ccco3)C2=O)c1C,i,i,i,-17.1,-15*,34.5%*,i,32.0%*,137.7*,0.109*
CC(C)(C)c1cc(OC(=O)Cc2ccccc2)ccc1O,i,i,i,-6.5,-12.4*,58.0%*,i,30.0%*,·,·
CC1(C)C2CC=C(CN3CCC(O)CC3)C1C2 (centres undefined),i,i,i,-11.7,i,·,·,·,·,·
CCC(C(=O)N1CCC2(CC1)OCCO2)n1c2ccccc2c2nc(=O)cc(C)n21 (centres undefined),i,i,-10.3*,-6.7,i,·,·,·,89.7*,i
O=C(CF)NC(NC(=S)Nc1ccccc1O)C(Cl)(Cl)Cl (centres undefined),i,i,i,-9.0,i,·,·,·,·,·
CC1=Nc2ccccc2/C1=C/c1c(O)[nH]c(=O)[nH]c1=O,i,i,i,-2.2,i,·,·,·,·,·
Cc1ncc(CN2CCCC(C(=O)c3cccc(OC(C)C)c3)C2)s1 (centres undefined),i,i,i,-5.5,i,i,i,i,·,·
COc1ccc(C(=O)C2CCCN(Cc3ccc(F)cc3F)C2)cc1F (centres undefined),i,i,i,-6.3,i,i,i,i,·,·
COC(=O)c1ccc(COc2cc(C)cc3oc(=O)c4c(c23)CCCC4)o1,i,i,-9.05*,-4.4,-13*,26.5%*,i,i,100.3*,i
COc1ccc(CC(C)NC2CCCCCC2)cc1 (centres undefined),i,i,i,-7.7,i,·,·,·,·,·
C#C[C@]1(O)CC[C@H]2[C@@H]3CCC4=Cc5nc6nc7ccccc7n6cc5C[C@]4(C)[C@H]3CC[C@@]21C,·,·,-15.7*,·,·,·,·,·,131.7*,0.119*
CC1CCC(C(C)C)C(OC(=O)Cn2c(COc3ccccc3)[n+](C)c3ccccc32)C1 (centres undefined),i,10*,-8.93*,-40.8,-12.5*,73.5%*,77.0%*,i,122.0*,i
O=C1/C(=C/c2cc3c(cc2Cl)OCO3)N2CCC1CC2,i,i,·,-9.7,i,·,·,·,·,·
COc1ccc(NP(=O)(Oc2cccc(C)c2)Oc2cccc(C)c2)cc1OC,i,i,i,-12.2,i,·,·,·,·,·
COc1cccc(OC)c1CN1CCCC(C(=O)c2cccc(Cl)c2)C1 (centres undefined),i,i,i,-10.0,i,i,i,i,·,·
O=c1c2ccccc2nc(/C=C\c2ccccc2[N+](=O)[O-])n1-c1ccccc1O,i,i,-10*,-14.1,i,·,·,·,112.0*,0.142*
CCCCn1c(O)c(C(CC)=NCc2ccc3c(c2)OCO3)c(=O)[nH]c1=O,i,i,-9.72*,-8.6,-6.89*,·,·,·,117.3*,i
COCCNC(=O)c1c(N)n(CCC(C)C)c2nc3ccccc3nc12,i,i,i,-16.2,i,·,·,·,·,·
O=S1(=O)N(Cc2ccc(F)cc2)CCCN1Cc1ccccc1Cl,i,i,-11.9*,-4.0,-8.34*,74.0%*,i,41.5%*,124.7*,0.137*
COc1ccc(OC)c(CN2CCCC(C(=O)c3sccc3C)C2)c1 (centres undefined),i,i,i,-12.9,i,i,i,i,·,·
CC(=O)Nc1ccccc1C(=O)OCC(=O)c1ccc2ccccc2c1,i,i,i,-11.7,i,i,i,i,·,·
CCCCCCCC(=O)NC(Oc1ccccc1[N+](=O)[O-])C(Cl)(Cl)Cl (centres undefined),i,i,-12.3*,-4.2,i,·,·,·,114.7*,i
Cn1cccc1/C=C1\C(=O)NC(=O)N(Cc2ccco2)C1=O,i,i,i,-9.1,i,·,·,·,·,·
O=C(Cc1ccccc1)Oc1cccc(N2C(=O)CCC2=O)c1,i,i,i,-5.1,i,·,·,·,·,·
Cc1ccccc1CN1CCCN(Cc2ccc(Cl)cc2)S1(=O)=O,i,i,i,-2.7,-20.9*,72.0%*,i,38.0%*,119.3*,i
O=C1/C(=C\c2cc3c(cc2Cl)OCO3)N2CCC1CC2,i,i,i,3.7,i,i,i,i,·,·
